According to ChEMBL document CHEMBL1138429, “Novel carbazole derivatives as NPY Y1 antagonists” (Bioorg Med Chem Lett, 2007):

Assays:
[1] = target: T1, Neuropeptide Y receptor type 1 (Homo sapiens, UniProt P25929); assay: Displacement of [125]peptide YY from human recombinant Y1 receptor expressed in CHO cells; type: cell-based
T1 sequence (P25929 whole entry): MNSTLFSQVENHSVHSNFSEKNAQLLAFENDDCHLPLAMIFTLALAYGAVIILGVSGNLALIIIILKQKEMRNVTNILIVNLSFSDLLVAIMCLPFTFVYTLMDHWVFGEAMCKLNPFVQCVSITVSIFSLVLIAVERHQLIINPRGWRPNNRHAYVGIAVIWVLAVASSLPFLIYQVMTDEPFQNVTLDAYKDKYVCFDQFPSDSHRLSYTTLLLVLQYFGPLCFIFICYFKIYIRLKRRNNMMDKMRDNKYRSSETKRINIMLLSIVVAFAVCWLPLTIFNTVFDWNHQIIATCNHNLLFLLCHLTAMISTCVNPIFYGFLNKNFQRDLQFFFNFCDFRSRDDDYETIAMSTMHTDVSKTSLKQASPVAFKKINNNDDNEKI

[2] = Ratio of drug level in […] plasma in Sprague-Dawley rat at 1 mg/kg, iv after 5 mins; type: ADME, organism-based; design: dose 1 mg/kg, route intravenous
Summary of the method: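 Brain penetration was assessed in male Sprague–Dawley rats dosed iv at 1 mg/kg in DMSO/PEG400/H2O 5:50:45 solution. The partition ratio was measured 5 min after dosing.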

[3] = Plasma clearance in Sprague-Dawley rat at 1 mg/kg, iv; type: ADME, organism-based; design: dose 1 mg/kg, route intravenous
Summary of the method: (§1)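 Male Sprague–Dawley rats given 1 mg/kg iv as a solution in DMSO/PEG400/H2O 5:50:45. Clearance, half-life, volume of distribution and AUC were derived from the post-dose profile.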

[4] = Half life in Sprague-Dawley rat at 1 mg/kg, iv; type: ADME, organism-based; design: dose 1 mg/kg, route intravenous; settings: in vivo; summary of the method: as §1
[5] = Oral bioavailability in Sprague-Dawley rat at 5 mg/kg, po; type: ADME, organism-based; settings: in vivo
Summary of the method: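 Male Sprague–Dawley rats received 5 mg/kg orally as a methocel suspension. F was calculated from the normalised AUC against the iv (1 mg/kg) dose.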

[6] = Ratio of drug level in […] plasma in Sprague-Dawley rat at 1 mg/kg, iv after 5 mins; settings: in vivo

IC50 [1] [nM]	Compound	also measured
7760	O=C(c1cc(Oc2ccc(Cl)cc2)c2c(c1)c1ccccc1n2C[C@@H]1CCNC[C@@H]1F)N1CCC(O)CC1	–
263	CCN1CCCC1CNC(=O)c1cc(Oc2ccc(Cl)cc2)c2c(c1)c1ccccc1n2C[C@@H]1CCNC[C@H]1F (stereo partly specified)	–
2880	O=C(c1cc(Oc2ccc(Cl)cc2)c2c(c1)c1ccccc1n2C[C@@H]1CCNC[C@@H]1F)N1CCc2nc[nH]c2C1	–
186	CN1CCN(C(=O)c2cc(Oc3ccc(Cl)cc3)c3c(c2)c2ccccc2n3C[C@@H]2CCN(C3CC3)C[C@@H]2F)CC1	–
467	CN(C)C1CCN(C(=O)c2cc(Oc3ccc(Cl)cc3)c3c(c2)c2ccccc2n3C[C@@H]2CCNC[C@H]2F)C1 (stereo partly specified)	–
43	CN1CCN(C(=O)c2cc(Oc3ccc(Cl)cc3)c3c(c2)c2ccccc2n3CC2=C(F)CNCC2)CC1	–
95	CN1CCN(C(=O)c2cc(Oc3ccc(Cl)cc3)c3c(c2)c2ccccc2n3C[C@@H]2CCN(C)C[C@H]2F)CC1	blood plasma ratio at 5 min [2]: 8.2
832	O=C(c1cc(Oc2ccc(Cl)cc2)c2c(c1)c1ccccc1n2C[C@@H]1CCNC[C@@H]1F)N1CCN(CCO)CC1	–
191	CN(C)CCN(C)C(=O)c1cc(Oc2ccc(Cl)cc2)c2c(c1)c1ccccc1n2C[C@@H]1CCNC[C@H]1F	–
53	CN1CCN(C(=O)c2cc(Oc3ccc(Cl)cc3)c3c(c2)c2ccccc2n3C[C@@H]2CCNC[C@H]2F)CC1	–
871	O=C(c1cc(Oc2ccc(Cl)cc2)c2c(c1)c1ccccc1n2C[C@@H]1CCNC[C@H]1F)N1CCN(C2CC2)CC1	–
50	CN1CCN(C(=O)c2cc(Oc3ccc(Cl)cc3)c3c(c2)c2ccccc2n3CCCN2CCCCC2)CC1	–
1860	CN1CCCC1CCNC(=O)c1cc(Oc2ccc(Cl)cc2)c2c(c1)c1ccccc1n2C[C@@H]1CCNC[C@H]1F (stereo partly specified)	–
107	CN1CCN(C(=O)c2cc(Oc3ccc(Cl)cc3)c3c(c2)c2ccccc2n3CC2CCCNC2)CC1 (stereo unspecified)	–
50	CN(C)CCNC(=O)c1cc(Oc2ccc(Cl)cc2)c2c(c1)c1ccccc1n2C[C@@H]1CCNC[C@H]1F	–
28	CN1CCN(C(=O)c2cc(Oc3ccc(Cl)cc3)c3c(c2)c2ccccc2n3C[C@@H]2CCN(C)C[C@@H]2F)CC1	clearance [3]: 15 mL/min/kg; blood plasma ratio at 5 min [2]: 4.2; half-life [4]: 11 h; bioavailability [5]: 19%
9770	O=C(c1cc(Oc2ccc(Cl)cc2)c2c(c1)c1ccccc1n2C[C@@H]1CCNC[C@@H]1F)N1CCN(CC(F)(F)F)CC1	–
12000	CN(C)C(=O)c1cc(Oc2ccc(Cl)cc2)c2c(c1)c1ccccc1n2C[C@@H]1CCNC[C@H]1F	–
1910	O=C(c1cc(Oc2ccc(Cl)cc2)c2c(c1)c1ccccc1n2C[C@@H]1CCNC[C@@H]1F)N1CCn2ccnc2C1	–
11	CN1CCC(Cn2c3ccccc3c3cc(C(=O)N4CCN(C)CC4)cc(Oc4ccc(Cl)cc4)c32)CC1	blood plasma ratio at 5 min [2]: 0.8
14	CN1CCN(C(=O)c2cc(Oc3ccc(Cl)cc3)c3c(c2)c2ccccc2n3CC2CCN(CC(=O)N(C)C)CC2)CC1	–
16	CN1CCN(C(=O)c2cc(Oc3ccc(Cl)cc3)c3c(c2)c2ccccc2n3CC2CCNCC2)CC1	Ratio [6]: 0.12; bioavailability [5]: 0%
51	CN1CCN(C(=O)c2cc(Oc3ccc(Cl)cc3)c3c(c2)c2ccccc2n3C[C@@H]2CCNC[C@@H]2F)CC1	–
